Columns and labels:
Rattus norvegicus [1] = assay: Reduction in circulating lymphocytes in Lewis rat at 1 mg/kg, po after 4 hrs; format: functional
How it was run: (§1)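 Healthy Lewis rats dosed orally with test article as solution or suspension in vehicle, or vehicle alone. Blood drawn at 4 h and 24 h. Circulating lymphocyte percentage measured by hematology analyzer, expressed as reduction versus the vehicle group. Group average, n = 3–4.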

Rattus norvegicus [2] = assay: Reduction in circulating lymphocytes in Lewis rat at 1 mg/kg, po after 24 hrs; format: functional; how it was run: as §1
[3] = Plasma concentration Lewis rat at 1 mg/kg, po after 24 hrs; format: ADME, organism-based
How it was run: (§2)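 Lewis rats given 1.0 mg/kg orally as solution or suspension in vehicle. Plasma drug concentration measured in blood drawn at 4 h and 24 h; 4 h/24 h ratio taken from these values.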

Plasma = assay: Ratio of plasma concentration Lewis rat at 1 mg/kg, po after 4 hrs to plasma concentration Lewis rat at 1 mg/kg, po after 24 hrs; format: ADME, organism-based; conditions: in vivo; how it was run: as §2
[4] = Plasma concentration Lewis rat at 1 mg/kg, po after 4 hrs; format: ADME, organism-based; how it was run: as §2
[5] = Selectivity index, ratio of EC50 for agonist activity at human S1P3 receptor expressed in EDG3-Ga15-bla HEK293T cell membranes to EC50 for agonist activity at human S1P1 receptor expressed in CHO cell membranes; format: cell-based
How it was run: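 S1P3/S1P1 ratio of GTPγ[35S] EC50s. Membranes from EDG3-Ga15-bla HEK293T (S1P3) or S1P1/CHO cells, […], 0.2 nM final [35S]GTP. HEPES pH 7.5 buffer with MgCl2, NaCl, EGTA, DTT, GDP, BSA and saponin. 45 min at room temperature, filtration read-out. Each EC50 taken at 50% of the compound's own Ymax.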

[6] = target: Sphingosine 1-phosphate receptor 3 (Homo sapiens, UniProt Q99500); assay: Agonist activity at human S1P3 receptor expressed in EDG3-Ga15-bla HEK293T cell membranes assessed as stimulation of [35S]GTPgamma binding incubated for 45 mins by liquid scintillation counting method; set-up: species or system HEK-293T
Chain of Sphingosine 1-phosphate receptor 3 (Q99500 whole entry): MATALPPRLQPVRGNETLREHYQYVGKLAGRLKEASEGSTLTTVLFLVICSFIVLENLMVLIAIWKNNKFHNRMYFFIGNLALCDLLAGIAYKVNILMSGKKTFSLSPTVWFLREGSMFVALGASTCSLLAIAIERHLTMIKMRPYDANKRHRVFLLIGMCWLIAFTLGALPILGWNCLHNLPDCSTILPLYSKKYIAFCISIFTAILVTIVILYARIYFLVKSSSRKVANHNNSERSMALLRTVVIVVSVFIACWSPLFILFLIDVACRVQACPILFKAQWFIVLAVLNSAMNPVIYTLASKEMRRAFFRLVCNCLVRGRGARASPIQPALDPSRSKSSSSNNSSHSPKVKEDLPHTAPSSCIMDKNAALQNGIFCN
How it was run: (§3)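 Membranes from S1P1/CHO cells (S1P1) or EDG3-Ga15-bla HEK293T cells (S1P3), final protein […], with 3-fold compound dilutions. Buffer: 20 mM HEPES pH 7.5, 10 mM MgCl2, 150 mM NaCl, 1 mM EGTA, 1 mM DTT, GDP, 0.1% fatty acid free BSA, saponin. [35S]GTP 0.2 nM final. Room temperature, 45 min. Filtered, washed with water, dried 60 °C. EC50 taken at 50% of each compound's Ymax.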

[7] = target: Sphingosine 1-phosphate receptor 1 (Homo sapiens, UniProt P21453); assay: Agonist activity at human S1P1 receptor expressed in CHO cell membranes assessed as stimulation of [35S]GTPgamma binding incubated for 45 mins by liquid scintillation counting method; how it was run: as §3
Chain of Sphingosine 1-phosphate receptor 1 (P21453 whole entry): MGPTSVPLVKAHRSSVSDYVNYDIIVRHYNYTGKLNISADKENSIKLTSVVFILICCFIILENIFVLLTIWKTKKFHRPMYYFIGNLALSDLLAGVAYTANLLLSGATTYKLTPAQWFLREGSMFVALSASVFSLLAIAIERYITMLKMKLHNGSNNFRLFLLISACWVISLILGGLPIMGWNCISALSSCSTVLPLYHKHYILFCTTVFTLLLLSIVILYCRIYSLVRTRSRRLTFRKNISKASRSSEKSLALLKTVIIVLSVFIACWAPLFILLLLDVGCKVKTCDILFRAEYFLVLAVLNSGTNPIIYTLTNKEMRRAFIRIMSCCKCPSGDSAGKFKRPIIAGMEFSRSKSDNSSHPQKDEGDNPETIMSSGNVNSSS

| Compound | inhibition in vivo at 1 mg/kg (Rattus norvegicus [1]) | inhibition in vivo at 1 mg/kg (Rattus norvegicus [2]) | concentration at 24 h [3] | Ratio (Plasma) | concentration at 4 h [4] | Ratio EC50 [5] | EC50 [6] | EC50 [7] |
| --- | --- | --- | --- | --- | --- | --- | --- | --- |
| CCCc1c(-c2nc(-c3ccc(CN4CC(C(=O)O)C4)cc3)no2)noc1-c1ccccn1 | 81% | 53% | 9.9 nM | 30 | 292 nM | 2500 | – | – |
| CCCc1c(-c2ccccn2)noc1-c1nc(-c2ccc(CN3CC(C(=O)O)C3)cc2)no1 | 82% | 85% | 26 nM | 12 | 318 nM | 3000 | 630 nM | 0.21 nM |
| CC(C)c1c(-c2nc(-c3ccc(CN4CC(C(=O)O)C4)cc3)no2)noc1-c1ccccn1 | 84% | 64% | 31 nM | 22 | 686 nM | 8200 | 8200 nM | – |

Source: ChEMBL document CHEMBL3792331, “Identification and synthesis of potent and selective pyridyl-isoxazole based agonists of sphingosine-1-phosphate 1 (S1P1)” (Bioorg Med Chem Lett, 2016)
